Measured values as given in the EternaBench riboswitch data.

System: MS2 coat protein
Test: apparent Kd, MS2 coat protein; higher = weaker binding; RNA-MaP array; FMN 200 µM where present
How it was run: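 Designs on Illumina sequencing-chip clusters, transcribed by stalled E. coli RNA polymerase, were exposed to SNAP-549-labelled MS2 coat protein in doubling steps from 0.7 or 1.5 nM up to 3 µM, without and then with constant ligand. The buffer held 100 mM Tris-HCl pH 7.5, 80 mM KCl, 4 mM MgCl2, BSA, DTT, yeast tRNA and Tween-20. Apparent Kd values are medians of filtered per-cluster binding-curve fits to green signal normalised to red-channel RNA signal and control-cluster median Fmax.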

[1] = designed as: OFF switch for flavin mononucleotide, no ligand
[2] = ligand present: flavin mononucleotide, designed as: OFF switch for flavin mononucleotide
[3] = designed as: ON switch for flavin mononucleotide, no ligand
[4] = ligand present: flavin mononucleotide, designed as: ON switch for flavin mononucleotide

| Sequence | apparent Kd [1] [nM] | apparent Kd [2] [nM] | apparent Kd [3] [nM] | apparent Kd [4] [nM] |
| --- | --- | --- | --- | --- |
| UGAACUUCAGAGAAGGUCGAAUCACAACGGUUCGAAGGAUAUCUGGAAACAUGAGGAUCACCCAUGUAACCGGGUGGAUGUCCU | 56.2 | 242 |  |  |
| UGAUAGGACACAGGAUAUACGUGCUAGAGAUACUAGCAAAAUUUCCUCACAUGAGGAUCACCCAUGUAGAAGGGUGUCCUAUCU | 10.3 | 135 |  |  |
| ACAUGAGGAUCACCCAUGUUUACAUGGAUUAUUAAUCUUGGAUAGGAUAUGUUAGUUAAGUAUUUACAGAAGGAUCAAUUCCUU | 27.7 | 20.2 |  |  |
| AAAGGACAUGAGGAUCACCCAUGUCAGGAUAUCGCUUUAGGACAUACCCAUUAACCUGCGAGAAGGGACGGUGA | 32.8 | 44.6 |  |  |
| AGGUACAUGAGGAUCACCCAUGUAAGAGACCUCAUGCGAUGUAGAAGGAUUAUCCGAGAAGAGGAAUAGGAUAUACAUGAGAAA | 158 | 127 |  |  |
| AUGUUAGGAGGAUAUCGAUUUCAGGACAUGAGGAUCACCCAUGUACUAAAAGUCGUGGUUCGAGAAGGCCUAACUU | 17.5 | 23.5 |  |  |
| UGGUACUAGGGAGGAUAUGGGAUGAUACAUGAGGAUCACCCAUGUUUAAGAAUGCCGAGAGGCAACUAGAAGGCCCUAGUACCU |  |  | 448 | 174 |
| AGAUAACACCAGAAGGACAUGAGGAUCACCCAUGUAGGAUAUGGGCAUCACUCGAGAAAGAAAAGACCAAAUGUACACGCGGUC |  |  | 91.7 | 9.27 |
| CCACGGUAUGUAGGAUAUGCAUAGCAUUGCUAUGCAGAAGGACAUGAGGAUCACCCAUGUAUGUAUUCCAUACUAAUCCCGUGU | 6.29 | 5.9 |  |  |
| GUCAGCUCGUGAGGAUAUACAUGUGCUGGAAACAGCACUAAUAGAAUCACAUGAGGAUCACCCAUGUAGAAGGCACGAGCUGAU | 16.9 | 40.8 |  |  |
| AUGCGGUCAGGAUAUGCAUGGCGGGACUUGCGUCGUGGCGUGGAGAAGGGACAUGAGGAUCACCCAUGUGGAGC | 53.5 | 50.4 |  |  |
| CGGGAUCCGAAGGGCGAAAGCCCACAUGAGGAUCACCCAUGUAGAAGGCGGGCCGCAACGCGGCCCGAGGAUAUACAGGAUCCA | 17.9 | 37 |  |  |
| CGUCCACAUGAGGAUCACCCAUGUGAGGAUAUCCAUACCCACAACCAAUACACAUUAUGGAGAAGGCACACACA | 20.2 | 19.9 |  |  |
| GUCUGCUCGUGAGGAUAUACAACACUGCUUCGGCAGUGUAUUAAGAUCACAUGAGGAUCACCCAUGUAGAAGGCACGAGCUGAU | 14.1 | 252 |  |  |
| UGGUACUAGGGAGGAUAUGGAAAGAUACAUGAGGAUCACCCAUGUUUAAGAAUGCCGAGAGGCAACUAGAAGGCCCUAGUACCU |  |  | 11.1 | 5.29 |
| CAUAAACAUGAGGAUCACCCAUGUGAGGAUAUGAUAUUACUAGGACGGCUGUAAUCAAUCAGAAGGCACAUCUU | 18.5 | 37.5 |  |  |
| GCCUGAUCAACUCUAGGCCCAGACAGAAGGGCACACGGUCUAAGUCACAUGAGGAUCACCCAUGUGCAGGAUAUGUCUCGACUC | 8.03 | 21.4 |  |  |
| UGUUGUAUUACAGGAUAUCUAUUAUUUAUAUUUAGAGAAGGGUAUUCACAUGAGGAUCACCCAUGUAUAUACGAGGAAGUUGUG |  |  | 52.1 | 54 |
| GAGUCUCUAUUAGAACCGAUACGAACAUGAGGAUCACCCAUGUAGGAUAUGCUAAAAGUUGUGUUGCAGAAGGACAUUUAAAGC | 10.6 | 9.89 |  |  |
| UUAAAUCAUGUAGGAUAUGCAUGGCGAAGCUACGCAGAAGGACAUGAGGAUCACCCAUGUGCUAGCGACAGAGAACUGUUGCAA | 56.9 | 311 |  |  |
| UGAUAGGACAGAGGAUAUACGUGCUGGUGAUACUAGCAAAGUAUCGUGACAUGAGGAUCACCCAUGUAGAAGGCUGUCCUAUCU | 81.1 | 27.3 |  |  |
| ACAUGAGGAUCACCCAUGUUGAAUUAGGAUAUUUGACUGCACAUGAGGUUCACCCAUGUUCAACCGGAGAAGGGAUUAAUAAUU |  |  | 82.5 | 83.6 |
| UAUGAAUAGCAAGGAUAUUGAUAACAUGAGGAUCACCCAUGUAAUUGAUCGAGUUAGAUCAGUUACAAGAAGGUGCAAUUGAUU |  |  | 53 | 557 |
| UAGAAGUCAGGAUAUGCAUGGCGGGACUUGCGUCGUGGCGUGCAGAAGGGACAUGAGGAUCACCCAUGUAAAGU | 51.5 | 55.5 |  |  |
| UUGGACGUCGUAGGAUAUGUAGGAUAUUCCUACAUGAGGAUCACCCAUGUUGACAGGGAAGAAGGACAGAAGGACGAUGUCCAU |  |  | 17 | 4.01 |
| UGGUACUAGGGAGGAUAUGGGAAGAUACAUGAGGAUCACCCAUGUUUAAGAAUGCCGAGAGGCAACUAGAAGGCCCUAGUCCCU |  |  | 317 | 19.1 |
| GAUUUUUCUGAGGAUAUUGCAUCACCCGAUCUAUAAGAAGGCAGAACAUGAGGAUCACCCAUGUGGGUUUCUAG | 22.1 | 45.6 |  |  |
